Source: PubChem BioAssay
Compounds with a hit are over-represented: about 4.1% of the library has one in this group of screens.
MrgX1 allo act: human MrgX1 positive allosteric modulation, primary screen; B-score at 10 µM; Q96LB2; 0.63% of 310,000 active; AID 588675; MrgX1-HEK293, Fluo-4 calcium flux, FDSS; active compounds read high;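 active means plate-corrected calcium response at least 3 library SD above typical, normal starting fluorescence, not activating the receptor alone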;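 further: compound read alongside a low EC10 to EC30 dose of BAM8-22 agonist; peak minus trough fluorescence over baseline measured at the second addition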
Target sequence (Q96LB2 whole entry, looked up): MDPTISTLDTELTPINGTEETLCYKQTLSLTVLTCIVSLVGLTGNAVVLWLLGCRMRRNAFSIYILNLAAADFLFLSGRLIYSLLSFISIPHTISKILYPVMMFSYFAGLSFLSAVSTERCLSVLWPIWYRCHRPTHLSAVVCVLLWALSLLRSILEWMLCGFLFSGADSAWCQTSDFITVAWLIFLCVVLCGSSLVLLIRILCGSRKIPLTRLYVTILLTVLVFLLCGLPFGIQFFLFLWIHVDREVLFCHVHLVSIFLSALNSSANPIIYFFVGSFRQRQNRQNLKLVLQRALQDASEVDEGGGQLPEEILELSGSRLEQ
MrgX1 antag: blocks BAM8-22 activation of human MrgX1 receptor | AID 588676 | 1.3% of 310,000 active | B-score at 10 µM | Q96LB2 | MRGX1-HEK293 calcium flux, Fluo-4, BAM8-22 antagonism; active compounds read low;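 active means calcium-response B-score plate-corrected more than 3 library SD below zero, starting fluorescence within 5 deviations, no agonist response on first addition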;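 further: peak minus trough fluorescence over baseline after final BAM8-22 challenge near maximal dose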
RGS4 act: potentiators or activators of RGS4 | HEK293 M3R/inducible RGS4, carbachol calcium flux Fluo4; active compounds read low | AID 463111 | B-score at 10 µM | 0.92% of 310,000 active;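 active means B-score of the integrated calcium signal more than 4 SD below the library mean, with starting fluorescence not abnormally high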;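 further: negative B-score means reduced calcium response which marks RGS4 activation or potentiation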
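Material: Inducible-RGS4 HEK293 cells carrying M3 receptor; also added: carbachol at ECmax as muscarinic agonist stimulus; incubation: compound preincubation 20 min at room temperature before agonist; signal: Fluo4-AM (2 µM) calcium-flux fluorescence, kinetic read; measure: integrated calcium ratio converted to B score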
Kir21 block: blocks the mouse Kir2.1 inward-rectifier potassium channel; HEK293-Kir2.1, FluxOR thallium flux fluorescence; active compounds read low; AID 1672; 0.85% of 310,000 active; B-score at 10 µM;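 active means fluorescence ratio B-score at or below minus 3 SD of library scores, with starting-brightness B-score within 2 SD, cut at about -4.2 in these data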;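 further: channel flux triggered by added potassium and thallium sulfate stimulus; B-score of peak minus minimum fluorescence over baseline after thallium stimulus; more negative B-score means stronger Kir2.1 block with less thallium influx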
MrgX1 agonist: activates human MrgX1 receptor signaling | Q96LB2 | MrgX1-HEK293 cells, Fluo-4 calcium fluorescence, agonist mode; active compounds read high | B-score at 10 µM | 0.44% of 310,000 active | AID 588627;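 active means calcium response B-score plate-corrected fluorescence ratio at least 3 library SD, with starting fluorescence B-score inside 5 SD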
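Material: MrgX1-expressing HEK293 cells; input: 15,000 cells per well; doses: test compound given as first of three sequential additions; schedule: overnight plating before 1 h dye loading; technique: Fluo-4 NW calcium-flux fluorescence, kinetic read; evaluation: baseline-normalised fluorescence change ratio, B-scored; control set: plate-wise positive and negative controls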
RGS4 inh: human RGS4 inhibition | HEK293 M3R/RGS4 inducible, Fluo-4 calcium flux; active compounds read high; triggered by carbachol at its EC20 | B-score at 10 µM | 0.45% of 310,000 active | AID 463165;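 active means B-score, a plate-corrected calcium signal, over three deviations above library mean, with baseline fluorescence within five deviations of library mean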;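 further: RGS4 expression induced by doxycycline in cells with stable M3 receptor; B-score is computed from the integrated fluorescence ratio over baseline after carbachol; higher B-score means a larger calcium signal and so more RGS4 inhibition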
Target sequence (P49798 whole entry, looked up): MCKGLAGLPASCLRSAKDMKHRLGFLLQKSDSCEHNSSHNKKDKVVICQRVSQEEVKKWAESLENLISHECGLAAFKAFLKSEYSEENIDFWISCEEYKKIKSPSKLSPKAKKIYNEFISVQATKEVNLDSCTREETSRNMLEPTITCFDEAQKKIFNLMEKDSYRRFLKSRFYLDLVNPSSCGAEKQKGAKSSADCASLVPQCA
Numbers stand for hits; i = inactive; nt = no result given.

SMILES	MrgX1 allo act	MrgX1 antag	RGS4 act	Kir21 block	MrgX1 agonist	RGS4 inh
O=C(/C=C/c1ccccc1Cl)Nc1ccc(-c2nnc3n2CCCCC3)cc1	i	i	-8.1	i	i	i
COCCCN(CC(=O)NCc1ccccc1)S(=O)(=O)c1ccc(C)cc1	i	i	i	i	i	i
O=C(Cc1cccc2ccccc12)Nc1ccc(Br)cc1C(=O)O	i	-6.3	i	i	i	i
COc1ccc(C(O)(CCc2ccccc2)CCN2CCCCC2)cc1 (centres undefined)	i	i	-8.9	i	i	i
CC(C)(C)c1ccc(NC(=O)NC2CCCc3ccccc32)cc1 (centres undefined)	i	i	i	i	i	i
COc1ccccc1CNC(=O)c1sccc1C	i	i	i	i	i	i
CC(C)CCC(CC(C)O)c1n[nH]c(=S)n1-c1ccccc1 (centres undefined)	i	-4.9	i	i	i	i
COc1ccccc1NS(=O)(=O)c1cc([N+](=O)[O-])ccc1N/N=C/c1sc(N2CCOCC2)nc1-c1ccccc1	i	-8	i	i	i	i
CCN(CC)CCC(C)OC(c1ccccc1)c1ccccc1 (centres undefined)	i	i	-8.7	i	i	i
CN(CC(=O)N1CCOCC1)S(=O)(=O)c1cc(Cl)ccc1Cl	i	i	i	i	i	i
COc1ccc2sc(N(CCCN(C)C)C(=O)c3ccc(S(=O)(=O)N4CCCc5ccccc54)cc3)nc2c1	i	i	-9.5	i	i	i
O=C(C1CCN(Cc2ccc(Cl)cc2)CC1)N1CCN(C(c2ccccc2)c2ccccc2)CC1	i	i	-8	i	i	i
CC1CCCN(CC(O)COCC2COc3ccccc3O2)C1 (centres undefined)	i	i	i	i	i	i
C=CCN1C(=O)c2ccccc2Sc2ccc(C(=O)NCCC)cc21	i	i	i	i	i	i
Cc1cc(C)c(C(=O)COC(=O)c2cccc(S(=O)(=O)NCc3ccccc3)c2)cc1C	i	i	i	-4.3	i	i
O=C(c1nc2nc(-c3ccc(Cl)cc3)cc(C(F)(F)F)n2n1)N1CCOCC1	i	i	i	i	i	i
CSCC[C@H](NC(=O)N1CCn2c1nc1ccccc12)C(=O)N[C@H](Cc1ccccc1)C(=O)O	i	-7.6	i	i	i	i
Cc1c(C)n(Cc2ccccc2)c2ccc(C(=O)OCCCN(C)C)cc12	i	i	i	-12.4	i	i
CCNc1ccc(C(=O)OCC)cc1NC(=O)c1cccc(N(C)C)c1	i	i	i	i	i	i
Cc1onc(-c2c(F)cccc2Cl)c1C(=O)N1C=CC(C(F)(F)F)=NCC1	i	i	i	i	i	i
Cc1ccc(NC(=S)N(CCN(C)C)C(C)c2cccnc2)cc1 (centres undefined)	i	i	i	i	i	i
CCN(CCN(C)C)C(=O)C1CCN(S(=O)(=O)c2c(C)noc2/C=C/c2ccccc2F)CC1	i	i	i	-5.02	i	i
COc1ccccc1C(CCN(Cc1ccccc1)C(C)=O)c1ccco1 (centres undefined)	i	i	i	-5.3	i	i
O=C(CC(c1ccccc1)c1ccccc1O)N1CCCCC1 (centres undefined)	i	i	i	i	i	i
O=[N+]([O-])c1ccc(-c2csc(N3CCCCCC3)n2)cc1	9.1	i	i	i	i	i
SMILES	MrgX1 allo act	MrgX1 antag	RGS4 act	Kir21 block	MrgX1 agonist	RGS4 inh
CC1(C)CC(=O)c2sc(NS(=O)(=O)c3ccc(Cl)cc3)nc2C1	i	i	i	i	i	i
COc1ccc(Cn2c(-c3ccc(OC)cc3)nc3ccccc32)cc1	i	i	i	i	i	i
CC(=O)N(CCC(c1ccco1)C(C)C)Cc1ccc(Cl)cc1 (centres undefined)	i	i	i	i	i	i
C#CCOc1c(Cl)cc(/C=C2/C(=O)ON=C2C)cc1OC	i	i	i	i	i	i
CNCCCCOc1ccc(C(C)(C)C)cc1Cl	i	i	i	-4.87	i	i
COC(=O)c1cc(Sc2cccc(Cl)c2Cl)ccn1	i	i	i	i	i	i
CCOC(=O)c1c(C)[nH]c(C)c1C(=O)CSc1nc2ccccc2c(=O)n1-c1ccccc1C	i	i	i	i	i	i
COCCOCC(=O)Nc1ccc(S(=O)(=O)Nc2cc(C)nc(C)n2)cc1	i	i	i	i	i	i
O=C(COC(=O)C(O)c1ccccc1)NC12CC3CC(CC(C3)C1)C2 (centres undefined)	i	i	i	i	i	i
COc1ccc(Cl)cc1C(=O)NNC(=S)NC(=O)c1ccc(F)c(F)c1	i	-5.9	i	i	i	i
COc1ccccc1-c1cnn2c(NCCc3ccccc3)cc(C)nc12	i	i	-7.41	i	i	i
CCOC(=O)c1oc2ccc(S(=O)(=O)n3nc(-c4cc(OC)c(OC)c(OC)c4)cc3N)cc2c1C	i	i	i	i	i	i
Cc1ccc(NNC(=O)c2ccno2)cc1Cl	i	i	i	i	i	i
Cc1ccc(C(=O)N2CCN(c3ncccn3)CC2)cc1	i	i	i	i	i	i
Cc1ccc(Cn2nc(C)c(NC(=O)CSc3n[nH]c(C)c3[N+](=O)[O-])c2C)cc1	i	-6	i	i	i	i
Cc1ccc(S(=O)(=O)/N=C2/NC(=O)/C(=C\c3ccco3)S2)cc1	i	i	nt	nt	i	nt
Cc1cc(C(=O)N/N=C/c2cccs2)n[nH]1	i	i	i	i	i	i
COc1ccccc1NS(=O)(=O)c1cc(C(=O)NCC(c2ccco2)N2CCCCC2)ccc1C (centres undefined)	i	-5.4	i	i	i	i
COc1cc(C(=O)NC(=S)Nc2ccc3c(c2)OCO3)cc(OC)c1OC	i	i	i	i	i	i
O=[N+]([O-])c1cc(C(F)(F)F)ccc1NCCOc1ccccc1	9.06	i	i	i	i	i
Cc1ccc2c(c1)nnn2C1CCN(CC(=O)NCc2ccccc2F)CC1	i	i	i	i	i	i
CCOC(=O)c1ccc(S(=O)(=O)NNC(=O)c2cccc(N(C)C)c2)cc1	7.14	i	i	i	i	i
CC(=O)O[C@@H]1[C@@H](OC(C)=O)[C@H](n2ccc3cc([N+](=O)[O-])ccc32)OC[C@@H]1OC(C)=O	i	i	i	i	i	i
CC(C)(C)c1ccc(N/N=C(\C#N)S(=O)(=O)C(C)(C)C)cc1	i	i	i	i	i	i
Cc1cccc(-n2c(SCc3cc(=O)n4ccsc4n3)nc3ccccc32)c1	i	i	-7.4	i	i	i
O=C(N/C(=C/c1ccco1)C(=O)N1CCCC1)c1cccs1	i	i	i	i	i	i
COc1ccc2c(/C=C/c3cc[n+](C)cc3)c[nH]c2c1	i	-5.8	i	i	i	i
O=S(=O)(c1ccc(Cl)cc1)c1snnc1-c1ccccc1	i	i	i	-10	i	i
